Experimental data from ChEMBL document CHEMBL1143048, “Inhibition of monoamine oxidase B by selected benzimidazole and caffeine analogues” (Bioorg Med Chem, 2007).
pKi: −log10 of the molar value. Activity calls are given as the source filed them. No cut-off for these calls is given here.

What was measured:
[1] = Inhibition baboon liver mitochondrial MAOB; design: species or system Papio hamadryas
Outline: (§1)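 Mitochondrial fraction from baboon liver was used as the enzyme source, without MAO-A inactivation. Incubations were run in 100 mM sodium phosphate, pH 7.4, with 0.15 mg protein/mL, MMTP at four levels (30–120 μM), three inhibitor levels, and 4% DMSO final, for 15 min at 37 °C. Reactions were stopped with perchloric acid. MMDP⁺ was read at 420 nm, and Lineweaver-Burk plots were constructed.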

Papio hamadryas = species: Papio hamadryas; test: Inhibition baboon liver mitochondrial MAOB upto 50 uM; outline: as §1

| pKi [1] | Activity (Papio hamadryas) | SMILES |
| --- | --- | --- |
| 4.40 |  | Cn1c(=O)c2c(nc(/C=C/c3ccco3)n2C)n(C)c1=O |
| 5.24 |  | COc1ccc(/C=C/c2nc3ccccc3n2C)cc1 |
| 5.80 |  | Cn1c(=O)c2c(nc(/C=C/c3cccs3)n2C)n(C)c1=O |
| 4.83 |  | Cn1c(/C=C/c2ccc(F)cc2)nc2ccccc21 |
| 4.73 |  | Cn1c(/C=C/c2ccccc2)nc2ccccc21 |
| 4.95 |  | Cn1c(=O)c2c(nc(/C=C/c3ccsc3)n2C)n(C)c1=O |
| 2.68 |  | Cn1cnc2ccccc21 |
| 5.49 |  | Cc1ccc(/C=C/c2nc3ccccc3n2C)cc1 |
| 7.44 |  | Cn1c(=O)c2c(nc(/C=C/c3ccc(Cl)c(Cl)c3)n2C)n(C)c1=O |
| 5.60 |  | Cn1c(/C=C/c2ccc(Br)cc2)nc2ccccc21 |
| 7.07 |  | Cn1c(=O)c2c(nc(/C=C/c3cccc(Br)c3)n2C)n(C)c1=O |
| 4.40 |  | Cn1c(=O)c2c(nc3c4ccccc4ncn32)n(C)c1=O |
| 6.37 |  | Cn1c(/C=C/c2ccc(C(F)(F)F)cc2)nc2ccccc21 |
| 5.55 |  | Cn1c(/C=C/c2ccc(Cl)cc2)nc2ccccc21 |
| 6.62 |  | Cn1c(=O)c2c(nc(/C=C/c3cc(C(F)(F)F)cc(C(F)(F)F)c3)n2C)n(C)c1=O |
| 2.91 |  | Cc1nc2ccccc2[nH]1 |
|  | inactive | CCn1c(=O)c2c(nc3c4ccccc4ncn32)n(CC)c1=O |
